This note sets out measurements from ChEMBL document CHEMBL1155217, “Synthesis and evaluation of 3-(dihydroxyboryl)benzoic acids as D,D-carboxypeptidase R39 inhibitors” (J Med Chem, 2009).

Residue numbers refer to the chain shown, from its start. Some results are limits rather than exact numbers.

The subject of one series is Streptococcus pneumoniae. The experiment in a line: Inhibition of Streptococcus pneumoniae PBP1B assessed as residual activity at 1 mM after 60 mins by SDS-PAGE.
In series [1] the target is D-alanyl-D-alanine carboxypeptidase (Actinomadura sp. R39, UniProt P39045). The experiment in a line: Inhibition of Actinomadura sp. R39 penicillin-binding protein preincubated for 60 mins before addition of substrate mixture of (R)-[2-(benzoylamino)propionylsulfanyl]acetic acid and 5,5'-dithiobis(2-nitrobenzoic acid). In a few lines:
(§1)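 Purified R39 (3.5 nM) preincubated with compound in 10 mM sodium phosphate pH 7.2, 100 mM NaCl, 100 mM D-alanine, 0.01 mg/mL BSA, 60 min, 25 °C. S2d then added (final 1 mM) with DTNB (final 0.5 mM; 1% v/v DMF). Initial hydrolysis rate read at 412 nm. Spontaneous substrate hydrolysis was measured without enzyme. Triplicates. IC50 from nonlinear regression of RA across a concentration range.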

The target in series [2] is T1, Penicillin-binding protein 2x (Streptococcus pneumoniae serotype 4 (strain ATCC BAA-334 / TIGR4)) (UniProt P14677).
T1 sequence (whole entry): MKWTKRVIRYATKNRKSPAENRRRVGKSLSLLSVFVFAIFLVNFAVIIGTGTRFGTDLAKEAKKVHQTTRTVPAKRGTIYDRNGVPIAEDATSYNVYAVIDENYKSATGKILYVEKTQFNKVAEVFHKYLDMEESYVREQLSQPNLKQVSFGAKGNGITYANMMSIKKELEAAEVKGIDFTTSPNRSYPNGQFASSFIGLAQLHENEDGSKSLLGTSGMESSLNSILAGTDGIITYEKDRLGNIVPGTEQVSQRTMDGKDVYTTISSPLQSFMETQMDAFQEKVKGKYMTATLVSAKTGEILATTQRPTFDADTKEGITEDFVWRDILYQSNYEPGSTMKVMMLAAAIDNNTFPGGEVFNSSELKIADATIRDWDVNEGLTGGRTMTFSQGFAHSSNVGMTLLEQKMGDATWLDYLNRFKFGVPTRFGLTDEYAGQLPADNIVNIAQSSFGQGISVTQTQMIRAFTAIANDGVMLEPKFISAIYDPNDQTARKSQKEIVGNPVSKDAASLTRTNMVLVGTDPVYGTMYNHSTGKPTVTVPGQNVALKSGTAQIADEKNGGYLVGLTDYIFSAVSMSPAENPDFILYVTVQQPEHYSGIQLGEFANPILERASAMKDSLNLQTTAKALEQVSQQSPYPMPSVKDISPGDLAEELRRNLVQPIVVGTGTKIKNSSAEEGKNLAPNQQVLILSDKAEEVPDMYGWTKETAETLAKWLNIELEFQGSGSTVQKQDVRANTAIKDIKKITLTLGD
The experiment in a line: Inhibition of penicillin-resistant Streptococcus pneumoniae 5204 PBP2X assessed as residual activity at 100 uM preincubated for 4 hrs before addition of substrate mixture of (R)-[2-(benzoylamino)propionylsulfanyl]acetic acid and 5,5'-dithiobis(2-nitrobenzoic acid). In a few lines: (§2)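 PBP2x-5204 (0.6 μM) preincubated with compound in 10 mM sodium phosphate pH 7.0, 70 mM D-alanine, 0.01 mg/mL BSA, 4 h, 25 °C. S2d (final 1 mM) and DTNB (final 0.5 mM) then added. Residual activity taken from initial rate at 412 nm against uninhibited enzyme (six replicates per plate). Triplicates. IC50 by nonlinear regression.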

Series [3] addresses D-alanyl-D-alanine carboxypeptidase (Actinomadura sp. R39) (UniProt P39045). The experiment in a line: Inhibition of Actinomadura sp. R39 penicillin-binding protein assessed as residual activity at 100 uM preincubated for 60 mins before addition of substrate mixture of (R)-[2-(benzoylamino)propionylsulfanyl]acetic acid and 5,5'-dithiobis(2-nitrobenzoic acid). In a few lines:
as §1

Series [4] is described as follows: Solubility in sodium phosphate buffer saline of pH 7.2. Format: physicochemical.
For series [5], the target named is T2, Penicillin-binding protein 2X (Streptococcus pneumoniae R6) (UniProt P59676).
T2 sequence (whole entry): T1 sequence (whole entry) with T385M
The experiment in a line: Inhibition of penicillin-sensitive Streptococcus pneumoniae R6 PBP2X assessed as residual activity at 100 uM preincubated for 60 mins before addition of substrate mixture of (R)-[2-(benzoylamino)propionylsulfanyl]acetic acid and 5,5'-dithiobis(2-nitrobenzoic acid). In a few lines: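 PBP2x-R6 (0.09 μM) preincubated with compound in 10 mM sodium phosphate pH 7.0, 0.01 mg/mL BSA, 60 min, 25 °C. S2d (final 1 mM) and DTNB (final 0.5 mM) then added. Residual activity from initial rate at 412 nm, relative to enzyme-only wells. Triplicates. Repeated with 0.01% Triton X-100 when RA <80%.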

The target in series [6] is T2, Penicillin-binding protein 2X (Streptococcus pneumoniae R6). As to the kind of experiment: Inhibition of penicillin-sensitive Streptococcus pneumoniae R6 PBP2X assessed as residual activity at 500 uM preincubated for 60 mins before addition of substrate mixture of (R)-[2-(benzoylamino)propionylsulfanyl]acetic acid and 5,5'-dithiobis(2-nitrobenzoic acid). In a few lines: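 S. pneumoniae PBP2xR6 (0.09 μM) was preincubated with compound in 10 mM sodium phosphate pH 7.0 with 0.01 mg/mL BSA, for 60 min at 25 °C. S2d (1 mM final) and DTNB (0.5 mM final) were added, and the initial hydrolysis rate was monitored at 412 nm. Uninhibited activity (six replicates per plate) was set as 100%; assays ran in triplicate.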

Series [7] deals with T1, Penicillin-binding protein 2x (Streptococcus pneumoniae serotype 4 (strain ATCC BAA-334 / TIGR4)). The experiment in a line: Inhibition of penicillin-resistant Streptococcus pneumoniae 5204 PBP2X assessed as residual activity at 500 uM preincubated for 4 hrs before addition of substrate mixture of (R)-[2-(benzoylamino)propionylsulfanyl]acetic acid and 5,5'-dithiobis(2-nitrobenzoic acid). In a few lines: as §2

A short description of series [8]: Solubility in sodium phosphate buffer saline of pH 7.2 at 1 mM. The class given is physicochemical. As to conditions: pH 7.2, 1000 µM.
Series [9] concerns the target D-alanyl-D-alanine carboxypeptidase (Actinomadura sp. R39) (UniProt P39045). The experiment in a line: Inhibition of Actinomadura sp. R39 penicillin-binding protein at 0.5 mM preincubated for 60 mins before addition of substrate mixture of (R)-[2-(benzoylamino)propionylsulfanyl]acetic acid and 5,5'-dithiobis(2-nitrobenzoic acid). In a few lines:
(§3)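 Purified Actinomadura R39 D,D-peptidase (3.5 nM) was preincubated with compound for 60 min at 25 °C. S2d (1 mM final) and DTNB (0.5 mM final) were then added, with 1% v/v DMF. Initial rate was read at 412 nm, corrected for enzyme-free hydrolysis, in triplicate.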

Series [10] addresses Penicillin-binding protein 2x (Streptococcus pneumoniae serotype 4 (strain ATCC BAA-334 / TIGR4), UniProt P14677). As to the kind of experiment: Inhibition of penicillin-resistant Streptococcus pneumoniae 5204 PBP2X preincubated for 4 hrs before addition of substrate mixture of (R)-[2-(benzoylamino)propionylsulfanyl]acetic acid and 5,5'-dithiobis(2-nitrobenzoic acid). In a few lines:
as §2

The target in series [11] is D-alanyl-D-alanine carboxypeptidase (Actinomadura sp. R39) (UniProt P39045). As to the kind of experiment: Inhibition of Actinomadura sp. R39 penicillin-binding protein assessed as residual activity at 500 uM preincubated for 60 mins before addition of substrate mixture of (R)-[2-(benzoylamino)propionylsulfanyl]acetic acid and 5,5'-dithiobis(2-nitrobenzoic acid). In a few lines: as §3
D-alanyl-D-alanine carboxypeptidase (Actinomadura sp. R39), sequence (P39045 whole entry): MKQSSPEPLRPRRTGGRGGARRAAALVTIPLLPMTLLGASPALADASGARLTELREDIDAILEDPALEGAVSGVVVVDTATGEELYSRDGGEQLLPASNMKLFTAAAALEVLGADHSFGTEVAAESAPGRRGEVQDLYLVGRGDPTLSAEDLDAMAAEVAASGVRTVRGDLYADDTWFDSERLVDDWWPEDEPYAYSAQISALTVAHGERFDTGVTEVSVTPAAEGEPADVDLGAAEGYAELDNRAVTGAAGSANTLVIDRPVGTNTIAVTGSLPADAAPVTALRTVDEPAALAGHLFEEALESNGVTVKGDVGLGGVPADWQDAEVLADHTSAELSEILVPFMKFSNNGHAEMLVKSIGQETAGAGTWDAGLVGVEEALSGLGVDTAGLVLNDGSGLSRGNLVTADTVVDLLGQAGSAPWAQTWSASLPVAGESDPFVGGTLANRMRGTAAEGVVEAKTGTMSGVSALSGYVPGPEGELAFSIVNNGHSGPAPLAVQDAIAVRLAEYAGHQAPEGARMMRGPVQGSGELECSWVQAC

D-alanyl-D-alanine carboxypeptidase, sequence (P39045 whole entry): as above

Regarding `O=C(COc1ccccc1)Nc1cc(B(O)O)cc(C(=O)O)c1`, the Activity in the series on Streptococcus pneumoniae amounted to 83%. In series [1], the half-inhibitory concentration (IC50) (commonly the midpoint of a concentration-inhibition curve) turned out to be 28 µM.
Consider `O=C(O)c1cccc(B(O)O)c1`, for which the 50% inhibitory concentration (IC50) in series [1] came to 400 µM.
For the molecule `OB(O)c1ccc(-c2ccccc2)cc1` [BIPHENYLBORONIC ACID], the Activity is 120% in [2], 104% in [3] and 90% in [5]. Besides, the solubility entry in series [4] is reported as “Insoluble”.
As to `O=C(O)c1cc(NC(=O)c2cccs2)cc(B(O)O)c1`, in the series on Streptococcus pneumoniae, the Activity is 70%. Further, the IC50 in [1] came out at 32 µM.
For `O=C(Cc1cccs1)Nc1cc(B(O)O)cc(C(=O)O)c1`, the Activity with Streptococcus pneumoniae is 53%. Besides, the IC50 in series [1] worked out at 78 µM.
Consider `OB(O)c1ccccc1` [PHENYLBORONIC ACID], for which the Activity stood at 114% in series [6] and 78% in [7]. Besides, the solubility entry in series [8] was “Insoluble”. Also, the inhibition (in general, the change of the read-out against control, counted positive when it falls) in series [9] is 50%.
As for `O=C(Cc1ccccc1)Nc1cc(B(O)O)cc(C(=O)O)c1`, the IC50 in [1] was 88 µM.
With `O=C(O)c1ccc(B(O)O)s1`, in [10], the concentration for half-maximal inhibition (IC50) was above 1000 µM.
With `O=C(O)c1cc(NC(=O)c2ccccc2)cc(B(O)O)c1`, the Activity in the series with Streptococcus pneumoniae was found to be 85%. The IC50 in series [1] came to 34 µM.
As to `CN(C)c1cccc2c(S(=O)(=O)Nc3cccc(B(O)O)c3)cccc12`, the Activity in [6] stood at 91%.
On to `CC1(C)OB(c2cccc(C(=O)O)c2)OC1(C)C`, for which the results for the Activity in [6], in series [7] and in [11] were 93%, 98% and 38%, respectively. Also, the solubility entry in [8] was “Insoluble”. In addition, in [9], the inhibition is above 50%.
Consider `OB(O)c1ccc(-c2ccc(B(O)O)cc2)cc1`, for which the Activity in series [2] was 95%; in series [5], 104%. Further, the solubility entry in [4] is “Insoluble”.
Regarding `COc1ccccc1C(=O)Nc1cc(B(O)O)cc(C(=O)O)c1`, the Activity in the series with Streptococcus pneumoniae was 82%. Also, in [1], the concentration for half-maximal inhibition (IC50) was found to be 23 µM.
In the case of `OB(O)c1ccc(Oc2ccccc2)cc1`, in [2], the Activity came to 108%.
